Bioassay records from PubChem BioAssay.
In the library only some 4.1% were active in any assay of this set; here they are far more common.
MEKK3 PB1 HTS = MEKK3-MEK5 PB1 interaction, increase or decrease | Q99759 | bead-based flow cytometry, Alexa488-MEK5 binding to MEKK3; actives lie on both sides; 0 = blocked by unlabeled MEK5, 100 = vehicle | binding response (% of control), % at 10 µM | 290,000 tested, 1.4% active;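 active means binding response more than 3 SD above or below the average of its plate-row segment, actives on both sides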;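 further: Alexa488 bead fluorescence after subtracting the streptavidin-only scavenger bead signal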
Target sequence (Q99759 whole entry, looked up): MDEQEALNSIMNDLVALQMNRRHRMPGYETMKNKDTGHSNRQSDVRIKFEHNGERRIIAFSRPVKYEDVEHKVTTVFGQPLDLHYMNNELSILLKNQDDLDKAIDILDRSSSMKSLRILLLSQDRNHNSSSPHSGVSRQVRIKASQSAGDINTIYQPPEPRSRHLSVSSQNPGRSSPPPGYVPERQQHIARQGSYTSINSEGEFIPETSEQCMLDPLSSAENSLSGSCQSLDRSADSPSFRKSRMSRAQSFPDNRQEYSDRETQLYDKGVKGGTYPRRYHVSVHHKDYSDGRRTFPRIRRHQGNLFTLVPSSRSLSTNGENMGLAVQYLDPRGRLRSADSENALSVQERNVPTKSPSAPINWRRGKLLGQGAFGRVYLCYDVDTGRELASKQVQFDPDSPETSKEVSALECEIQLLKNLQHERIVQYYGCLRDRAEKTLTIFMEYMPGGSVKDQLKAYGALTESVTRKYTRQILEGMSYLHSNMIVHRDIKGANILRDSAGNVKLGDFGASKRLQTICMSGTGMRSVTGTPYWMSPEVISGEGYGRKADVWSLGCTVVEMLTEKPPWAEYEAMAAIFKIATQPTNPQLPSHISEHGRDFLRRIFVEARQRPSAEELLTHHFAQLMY
MEKK2 WT-MEK5 = raises or lowers MEK5 binding to wildtype human MEKK2 PB1 domain; Q9Y2U5; bead flow cytometry, Alexa488-MEK5 binding to MEKK2 WT; actives lie on both sides; binding response (% of control), % at 10 µM; 290,000 tested, 1.1% active; in the data active means binding response below about 67% or above about 130%
T cruzi inh = T. cruzi replication inhibition; T. cruzi beta-gal in NIH3T3, luminescence, 90 h; inhibition, % (test concentration not listed); 300,000 tested, 1.4% active;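 active means mean inhibition across valid replicates above about 55%, limit read from the data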;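 further: signal also drops with host cell toxicity which is not excluded here; 0% = plate median of DMSO wells and 100% = zero luminescence signal; higher percent means less beta-gal luminescence so fewer parasites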
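assay system = mouse NIH/3T3 fibroblasts infected with β-gal-expressing T. cruzi Tulahuen C4 | input = 5,000 NIH/3T3 host cells per well | buffer or medium = DMEM plus 2% FBS | timing = 3 h host attachment, then at least 90 h co-culture | measured by = GalScreen luminescence, 60 min | evaluation = luminescence reflecting intracellular parasite burden, expressed as percent inhibition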
HCV NS3 hel inh = HCV NS3 helicase inhibition; NS3 helicase DNA unwinding, Cy5 molecular beacon fluorescence; inhibition, % at 10.9 µM; 290,000 tested, 0.56% active; AID 1800;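 active means inhibition above the mean of all tested compounds plus 3 SD, set per campaign, cut at about 35% in these data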;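 further: 0% = DMSO wells and 100% = thioflavine S control wells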
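test system = hepatitis C virus NS3 helicase domain fragment enzyme | reagent = annealed dual-labelled DNA beacon duplex, ATP-started | times = 1 h at 25 °C | detection = Cy5 fluorescence, 0 and 60 min reads | read-out basis = percent inhibition from t60/t0 fluorescence ratio | control set = DMSO and thioflavine S | replication = one well per compound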
MEKK2mut PB1 HTS = signal of MEK5 binding to mutant human MEKK2 PB1 domain; bead flow cytometry, Alexa488-MEK5 binding to MEKK2 mutant; percent response, % at 10 µM; 290,000 tested, 0.35% active; in the data active means percent response above about 24%, passing the limit was not always enough
DNA FID counter-1 = displaces DNA intercalator in HCV helicase counter-screen; inhibition, % at 7.9 µM; DNA fluorescent intercalator displacement, fluorescence; 290,000 tested, 0.17% active; AID 1845;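 further: 0% = vehicle and 100% = reference compound; higher means more ethidium bromide displaced from hairpin DNA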
NS3 hel confirm = HCV NS3 helicase inhibition, confirmation assay. NS3 helicase DNA unwinding, Cy5 molecular beacon fluorescence. shares compounds with HCV NS3 hel inh. 1,600 tested, 31% active. inhibition, % at 10.9 µM;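 active means inhibition above the mean of all tested compounds plus 3 SD, cutoff set per campaign, cut at about 36% in these data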
DNA FID counter-2 = displaces DNA intercalator in HCV helicase counter-screen; DNA fluorescent intercalator displacement, fluorescence; inhibition, % at 7.9 µM; shares compounds with HCV NS3 hel inh; 1,600 tested, 4% active;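 further: 0% = vehicle and 100% = reference compound; higher means more displacement of ethidium bromide from the DNA hairpin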
FID counter DR = DNA intercalator displacement in dose response | fluorescent intercalator displacement from DNA, fluorescence | 120 tested, under 10 active | shares compounds with HCV NS3 hel inh | IC50, µM; call rule not given here
An asterisk follows results filed as active; i = inactive; ? = inconclusive; · = no result shown. Unless noted, no stated cut-off is given here; in the data, active means inhibition above about 37%; inactive means the rest.

SMILES	MEKK3 PB1 HTS	MEKK2 WT-MEK5	T cruzi inh	HCV NS3 hel inh	MEKK2mut PB1 HTS	DNA FID counter-1	NS3 hel confirm	DNA FID counter-2	others
COc1ccc(CN(CCN)C2CC(C)N(C)CC2C)cc1 (stereo not drawn)	102.0	105.0	-26.8	-6.0	9.0	11.8	·	·
Cc1cccc(N=C2NC(=O)/C(=C/C=C/c3ccco3)S2)c1C	91.0	87.0	-12.4	44.8*	-8.0	-17.0	88.2*	33.5	FID counter DR=>79.4
CCC(C(=O)O)n1nnc(-c2ccc(-c3ccc(OC)cc3)cc2)n1 (stereo not drawn)	97.0	95.0	-2.8	39.2*	2.0	-23.4	61.6*	-21.5	FID counter DR=>79.4
CC(CCc1ccccc1)NC(=O)C(=O)Nc1ccccc1 (stereo not drawn)	128.0	105.0	3.1	-2.7	0.0	-2.5	·	·
CCOC(=O)c1ccc(NC(=O)c2ccccc2N(C)S(=O)(=O)c2ccccc2)cc1	97.0	103.0	34.5	-4.9	3.0	-19.1	·	·
CC(N=C1NS(=O)(=O)c2ccccc21)C(=O)N1CCc2ccccc2C1 (stereo not drawn)	97.0	92.0	1.8	-8.9	-2.0	-6.2	·	·
C=CCOc1ccc(Br)cc1/C=C1\NC(=S)N(C(C)=O)C1=O	101.0	103.0	-2.4	39.5*	9.0	-15.6	3.1	2.9
CCOC(=O)c1ccc(N(C(=O)CNC(=O)c2ccco2)C(C(=O)NCC2CCCO2)c2ccc(OC)c(OC)c2)cc1 (stereo not drawn)	100.0	99.0	-3.1	50.9*	1.0	-42.1	-10.2	-53.2
Cc1cccc(/N=C/c2c(O)ccc3oc4c(c23)CCCC4)n1	101.0	103.0	-34.2	-4.3	0.0	2.4	·	·
CCCn1c(N)c(NCCN2CCOCC2)c(=O)n(CC(=O)NCc2ccccc2)c1=O	77.0	85.0	-13.0	-10.9	-4.0	10.2	·	·
Cc1nn(CC(=O)NCCc2cccs2)c(=O)c2cc3ccccc3n12	102.0	104.0	20.5	9.1	3.0	-17.4	·	·
Cc1ccc(C(=O)N/C(=C/c2ccco2)C(=O)N2CCC(C)CC2)cc1	100.0	101.0	9.0	46.6*	2.0	-35.3	-18.7	-32.3
Fc1ccc(CNC(=S)Nc2cccc(C(F)(F)F)c2)cc1	100.0	106.0	3.3	0.6	1.0	-0.6	·	·
CC(=O)c1ccccc1NC(=O)CN1C(=O)CS/C1=C\c1nc(-c2ccc(C)cc2)cs1	99.0	100.0	1.7	36.7*	-2.0	-3.0	-2.7	-16.1
Cc1ccc2c(nc3s/c(=C\c4ccc(-c5ccccc5C(=O)O)o4)c(=O)n32)c1C	101.0	92.0	-23.1	43.8*	-4.0	15.3	65.4*	50.5*
Cc1cc(/C=c2\sc3nc4ccccc4n3c2=O)c(C)n1-c1ccc(C(=O)O)cc1	101.0	102.0	-1.7	16.9	-2.0	-30.9	·	·
COc1ccc(OC)c(/C=C/c2ccc3cccc(O)c3n2)c1	107.0	106.0	60.6*	59.9*	5.0	-30.8	-10.7	-0.9
Cc1ccccc1-n1c(C)cc(/C=C2/C(=N)N3C(c4ccccc4)=CSC3=NC2=O)c1C	109.0	125.0	37.1	39.8*	15.0	-9.2	8.4	-10.9
Cc1ccc(NC(=O)C2=C(c3ccccc3)S(=O)(=O)CCS2(=O)=O)cc1	96.0	93.0	58.0*	38.3*	-11.0	0.7	58.8*	27.0	FID counter DR=>79.4
O=C(CCCSc1ccccc1)Nc1nc(-c2ccco2)c(-c2ccco2)s1	98.0	105.0	7.0	91.8*	0.0	-18.6	68.9*	17.8	FID counter DR=i
COc1ccc(NC(=O)C2CCN(S(=O)(=O)c3cn(C)nc3C)CC2)cc1	102.0	101.0	-22.2	22.8	-1.0	-9.0	·	·
N#C/C(=C\c1ccc(OCc2ccc(C(=O)O)cc2)cc1)C(=O)NCc1ccccc1	105.0	104.0	-16.7	38.9*	3.0	-29.1	69.7*	-27.1	FID counter DR=>79.4
CCc1ccc(N(CC(=O)NCc2ccc(F)cc2)C(=O)c2csnn2)cc1	99.0	96.0	-5.2	-9.5	-4.0	-18.1	·	·
CCCCCOc1ccc(/C=c2\sc3nc(=O)c(-c4ccccc4)nn3c2=O)cc1OC	77.0	89.0	12.3	43.0*	-2.0	-23.9	72.0*	-20.2	FID counter DR=>79.4
COc1cc(-n2c(=O)c3ccccc3n(Cc3cccc(F)c3)c2=O)cc(OC)c1OC	59.0	73.0	-8.9	2.0	-9.0	-5.1	·	·
SMILES	MEKK3 PB1 HTS	MEKK2 WT-MEK5	T cruzi inh	HCV NS3 hel inh	MEKK2mut PB1 HTS	DNA FID counter-1	NS3 hel confirm	DNA FID counter-2	others
COc1ccc(CNC(=O)CCC(=O)N2CCN(S(=O)(=O)c3ccc(Cl)cc3)CC2)cc1	87.0	85.0	-13.7	-6.1	-3.0	-29.5	·	·
NC(=O)NS(=O)(=O)Oc1ccccc1	101.0	104.0	-8.8	20.1	2.0	3.9	·	·
CN(C)C(=S)SCCn1c(N)nc(N(C)C)nc1=O	104.0	100.0	1.8	-3.5	3.0	-2.5	·	·
Cc1ccc(-n2cccc2/C=C2/C(=N)N3C(=NC2=O)SN=C3S(C)(=O)=O)cc1Cl	98.0	101.0	·	48.8*	2.0	-21.1	63.6*	11.3
CCOC(=O)NC1(NC2CCCCC2)Oc2ccccc2O1	93.0	93.0	-32.7	37.8*	-4.0	-3.6	-13.6	-4.3
COc1cc(C(=O)NNC(=S)NC(=O)c2ccccc2C)cc(OC)c1OC	103.0	103.0	-4.8	-1.5	3.0	-18.9	·	·
CCNS(=O)(=O)c1ccc(CCC(=O)Nc2ccc3c(c2)OCCO3)cc1	105.0	102.0	5.8	9.4	0.0	-2.1	·	·
COc1ccc(C(=O)N2CCCC(O)C2)cc1OC1CCN(C(C)C)CC1 (stereo not drawn)	104.0	104.0	-4.8	3.5	5.0	-4.5	·	·
Clc1ccc(NCc2ccsc2)cc1	103.0	104.0	-7.6	2.7	0.0	5.7	·	·
Cc1ccc(C(=O)N/C(=C/c2ccco2)C(=O)NCc2ccco2)cc1	96.0	96.0	?	37.4*	-9.0	-18.7	1.4	9.4
Cc1ccc(S(=O)(=O)N(CC(=O)Nc2cccc(C(F)(F)F)c2)C(=O)N2CCN(C)CC2)cc1	·	·	-6.6	·	·	·	·	·
CCOC(=O)C1CCN(C(=O)C2CC(=O)N(c3ccc4c(c3)OCCO4)C2)CC1 (stereo not drawn)	101.0	102.0	-4.0	1.4	-3.0	-21.1	·	·
COc1cccc(-n2c(N)c(C(=O)Nc3c(C)n(C)n(-c4ccccc4)c3=O)c3nc4ccccc4nc32)c1	77.0	78.0	12.6	37.5*	-15.0	-36.8	6.7	-55.5
CC(C)NC(=O)NC(=O)COC(=O)C1(C)CC1(Cl)Cl (stereo not drawn)	104.0	96.0	-1.7	-1.4	0.0	-6.0	·	·
